# Bioassay records from PubChem BioAssay.
# Yeast superoxide: reduction of superoxide in aged yeast, primary screen, HTS | S. cerevisiae aged cells, superoxide DHE fluorescence; stronger effect = lower value | superoxide response (% of plate mean), % at 10 µM | hit rate 0.18% among 330,000 | AID 2690, 2010;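 active = superoxide response under a set limit, about three screen SD below normal, cut at about 65% in these data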;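 also: yeast aged for seven days with compound at 30 °C before DHE staining; 100% = average MFI of all compound-treated wells on the plate with controls excluded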
# SMARCA2 act: SMARCA2 (BRM) function activators, primary screen, cell-based, luminescence, high throughput | MG213 cells, MMTV-luciferase reporter, dexamethasone, overnight | activation, % at 9.1 µM | hit rate 1% among 370,000; in the data active = activation above about 7.8%;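 also: 0% = vehicle wells and 100% = reference activator wells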
# SR-BI DiI inh: inhibitors of SR-BI mediated HDL lipid uptake, primary screen, ldlA[mSR-BI] cells, fluorescence, single point; hit rate 0.96% among 320,000; ldlA[mSR-BI] CHO cells, DiI-HDL uptake fluorescence, 3 h; Scavenger receptor class B member 1 (Mus musculus), Q61009; AID 488896, 2010; inhibition, % at 12.5 µM;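 active = mean replicate inhibition of at least 70% and a set share of replicates each scoring 70 or more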;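 also: 0% = median of neutral control wells and 100% = median of positive control wells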
# SR-BI DiI-HDL act: activators of SR-BI mediated DiI-HDL uptake, primary screen, ldlA[mSR-BI] CHO cells, DiI fluorescence; 3 h; 100 = double the neutral-control signal; activation, % at 12.5 µM; hit rate 0.096% among 320,000; AID 504775, 2011;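 active = mean replicate activation of at least 60% and every replicate at or above 60%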;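 also: 0% = median plate neutral-control signal and 100% = twice that signal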
#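 Material – SR-BI-overexpressing, LDLR-lacking CHO cells · Medium – BSA-supplemented, HEPES-buffered Ham's F12, pH 7.4 · Doses – single concentration · Times – compound with DiI-HDL co-incubation, 3 h at 37 °C · Measured by – bottom-read fluorescence, 550/595 nm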
# Lipid droplet: inhibitors of hepatocyte lipid droplet formation, primary screen, imaging, high-throughput imaging, BODIPY stain; inhibition, % at 6.5 µM; AML12 mouse hepatocytes, oleate lipid droplets; AID 1656, 2009; hit rate 0.4% among 240,000;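 active = lipid droplet intensity inhibited by at least 50%, with more than 500 cells counted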
#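 Assay system: AML12 hepatocytes (mouse); Probe or stimulus: oleic acid at 100 µM to induce lipid droplet formation; Dosing: compound at 6.5 µM only; Schedule: compound with oleate, overnight; Detection: fluorescence imaging, 20x objective, two fields per well; Measure: % inhibition of lipid droplet signal.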
# AHR activator: AHR activators, primary screen, cell-based, luminescence, luciferase reporter, human | Aryl hydrocarbon receptor (Homo sapiens), P35869 | AHR-responsive luciferase reporter cells | activation, % at 5 µM | hit rate 2.5% among 320,000 | AID 2796, 2010; in the data active = activation above about 47%;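 also: 0% = vehicle wells and 100% = reference agonist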
# AHR act confirm: AHR activators, confirmation, cell-based, luminescence, luciferase reporter, human | shares compounds with AHR activator | human cells, AHR-responsive luciferase reporter | activation, % at 9 µM | hit rate 87% among 2,300 | AID 2845, 2010; in the data active = activation above about 49%;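 also: HepG2 hepatoma cells carrying a DRE-driven firefly luciferase reporter; 0% = vehicle wells and 100% = reference agonist wells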
# PXR act counter: human PXR activators, counter-screen for AHR activator project, cell-based, luciferase luminescence; shares compounds with AHR activator; cell-based PXR reporter; activation, % at 11.6 µM; hit rate 88% among 2,300; in the data active = activation above about 11%;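 also: human hepatoma DPX-2 cells expressing full-length human PXR; 0% = DMSO and 100% = reference agonist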
# Target sequence (O75469 whole entry, looked up): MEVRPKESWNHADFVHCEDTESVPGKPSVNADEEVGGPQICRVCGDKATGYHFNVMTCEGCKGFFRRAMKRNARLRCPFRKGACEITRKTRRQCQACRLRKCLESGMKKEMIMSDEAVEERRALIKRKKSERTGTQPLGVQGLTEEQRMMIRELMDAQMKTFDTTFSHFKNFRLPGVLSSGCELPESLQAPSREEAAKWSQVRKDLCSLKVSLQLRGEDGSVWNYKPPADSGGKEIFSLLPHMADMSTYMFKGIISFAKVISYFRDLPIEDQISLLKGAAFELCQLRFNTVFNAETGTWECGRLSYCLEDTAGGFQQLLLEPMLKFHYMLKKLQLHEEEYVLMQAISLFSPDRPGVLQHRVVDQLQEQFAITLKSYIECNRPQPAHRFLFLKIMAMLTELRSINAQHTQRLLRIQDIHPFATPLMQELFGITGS
# * marks the source's active call; other numbers are inactive results; x = no result shown. This is a sample that favours compounds with a hit; in the whole collection about 4.3% have one here.
SMILES,Yeast superoxide,SMARCA2 act,SR-BI DiI inh,SR-BI DiI-HDL act,Lipid droplet,AHR activator,AHR act confirm,PXR act counter
C[C@@H]1CN([C@@H](C)CO)C(=O)CCCn2cc(nn2)CO[C@H]1CN(C)C(=O)Nc1ccc(C(F)(F)F)cc1,x,1,x,x,x,x,x,x
CCc1nnc(NS(=O)(=O)c2ccc(N)cc2)s1,97,-4,-2,2,6,0,x,x
Cc1nc(N2CCN(c3ccccc3)CC2)nc2c1C(=O)CC(C)C2 (stereo unspecified),106,-3,44,-44,x,92*,62*,13*
Cc1cccc2nc(C(=O)Nc3cc(Cl)ccc3-n3cncn3)cn12,83,0,3,-3,x,88*,88*,30*
Cc1ccc(C)c(SCC(=O)NNC(=O)c2ccccc2)c1,111,-3,10,-10,0,5,x,x
CCOC(=O)C1=CCN(S(=O)(=O)c2ccc(Cl)cc2)C1c1cccc(Br)c1 (stereo unspecified),x,-3,x,x,x,x,x,x
Cc1cc(C)n2nc(N)c(N=Nc3ccc(Cl)cc3)c2n1,91,-3,-6,6,x,109*,98*,31*
CCc1cccc2sc(NC(=O)C3CC3)nc12,72,-4,49,-49,6,91*,119*,13*
C=CCc1c(C)nc(-c2ccccc2)nc1Nc1ccccc1O,122,-3,101*,-101,-2,121*,88*,134*
N#CC1=C(N)Nc2nc3ccccc3n2C1c1ccc(Cl)cc1 (stereo unspecified),106,-1,6,-6,-7,99*,69*,49*
Cc1ccc(OC(F)F)c(NC(=O)Nc2ccc3c(c2)OCO3)c1,104,-2,26,-26,-1,82*,75*,47*
CC(=O)Nc1ccc(C(/C=C/c2ccccc2)Cc2ccccc2)cc1 (stereo unspecified),x,-5,x,x,x,x,x,x
Cc1cccc2cc(C#N)c(SCCN3CCCCC3)nc12,104,x,x,x,x,81*,101*,48*
O=C(Nc1cc(Cl)ccc1Cl)c1ccc(-c2ccccc2)cc1,93,4,5,-5,29,87*,90*,29*
C=CCNC(=S)N/N=C/c1ccc(-c2ccc(Br)cc2)o1,101,1,82*,-82,-4,81*,132*,19*
CN(C)S(=O)(=O)Oc1ccc(Cl)cc1C(=O)Nc1ccc(F)cc1F,100,-4,44,-44,-2,81*,81*,191*
O=C1NC(=Nc2ccccc2)S/C1=C/c1cccs1,100,6,-17,17,1,116*,120*,32*
O=C(CSc1nc2c([nH]c3ccccc32)c(=O)n1-c1ccccc1F)NCC1CCCO1 (stereo unspecified),97,-1,12,-12,-44,96*,98*,112*
Cc1cccc2[nH]c3c(=O)n(CCN4CCNCC4)cnc3c12,108,-2,-4,4,x,44,x,x
CC(=O)Nc1ccc(CN(C)c2c(C)nc3ccc(C(=O)N4CCN(C(=O)c5ccco5)CC4)cn23)cc1,x,1,x,x,x,x,x,x
Cc1c(Cc2ccc3c(c2)OCO3)sc(NC(=O)c2cccc3ccccc23)c1C(N)=O,83,0,-5,5,-21,103*,60*,58*
Nc1ccc(-c2cc(-c3cccc(N)c3)nc(-c3ccccc3)n2)cc1,106,-4,26,-26,32,33,x,x
CC(=O)C1=C(C)N(Cc2ccc(Br)cc2)C(=S)NC1c1cccc(F)c1 (stereo unspecified),x,0,x,x,x,x,x,x
Fc1ccc(C2c3[nH]c4ccccc4c3CCN2CCCn2cccn2)cc1 (stereo unspecified),114,1,x,x,1,29,x,x
CC(C)CSC1=NSC2=NC(=O)/C(=C\c3coc4ccccc4c3=O)C(=N)N12,137,1,32,-32,-3,81*,17,18*
SMILES,Yeast superoxide,SMARCA2 act,SR-BI DiI inh,SR-BI DiI-HDL act,Lipid droplet,AHR activator,AHR act confirm,PXR act counter
Cc1nn(CC(=O)Nc2ccc(C(=O)N3CCCC3)cc2)c(=O)c2ccccc12,97,-2,19,-19,14,86*,5,5
Nn1c(SCCOc2ccc(Cl)cc2)nnc1-c1cccnc1,103,1,-19,19,2,91*,125*,22*
Cc1cc(/C=N/NC(=O)c2cccs2)c(C)n1-c1cnccn1,86,7,3,-3,3,110*,118*,21*
Fc1ccc(-n2nnc(-c3ccccc3)n2)cc1,99,0,3,-3,x,x,x,x
Cc1noc(C)c1S(=O)(=O)N1CCCc2nc(-c3ccccc3)ccc21,x,-4,x,x,x,x,x,x
Cc1[nH]n(C(N)=S)c(=O)c1N=Nc1ccc(S(=O)(=O)N2CCCC2)cc1,179,-1,-26,26,13,2,x,x
Nc1nc2ccc(NC(=O)c3ccco3)cc2s1,94,3,-16,16,12,82*,52*,15*
COCCn1c(SCC(=O)NCCc2ccccc2)nc2c([nH]c3ccccc32)c1=O,95,x,3,-3,-34,120*,72*,205*
Cc1ccc(C(=O)Nc2cccc(O)c2)cc1S(=O)(=O)N1CCCCCC1,127,1,x,x,6,1,x,x
CCC(=O)Nc1ccc2c(c1)C(=O)N(C)[C@@H]1CC[C@@H](CC(=O)NCc3ccc(OC)cc3)O[C@H]1CO2,x,-3,x,x,x,x,x,x
S=c1[nH]nc(-c2cc3c(s2)-c2ccccc2CC3)o1,157,5,-3,3,-7,93*,116*,23*
Cc1ccc(C)c(NC(=S)c2nc3ccccc3s2)c1,102,4,0,0,11,83*,135*,14*
Cc1oc2cc(OC(=O)c3ccco3)ccc2c(=O)c1-c1nc2ccccc2n1C,95,-1,0,0,8,106*,2,20*
c1ccc2nc(N3CCCC3)c(N3CCCCC3)nc2c1,x,-2,21,-21,x,x,x,x
Cc1ccsc1/C=N/NC(=O)c1c[nH]c2ccccc12,103,6,0,0,x,101*,142*,42*
